# Assay outcomes: PubChem, several laboratories
# S1P4 antag = S1P4 receptor antagonists, primary screen, cell-based; Sphingosine 1-phosphate receptor 4 (Homo sapiens), O95977; hit rate 0.26% among 220,000; inhibition, % at 4.98 µM; S1P4-expressing cells, antagonist mode, reporter read-out; in the data active = inhibition above about 29%;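 note: 0% = wells stimulated with agonist and 100% = vehicle wells without agonist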
# Target sequence (O95977 whole entry, looked up): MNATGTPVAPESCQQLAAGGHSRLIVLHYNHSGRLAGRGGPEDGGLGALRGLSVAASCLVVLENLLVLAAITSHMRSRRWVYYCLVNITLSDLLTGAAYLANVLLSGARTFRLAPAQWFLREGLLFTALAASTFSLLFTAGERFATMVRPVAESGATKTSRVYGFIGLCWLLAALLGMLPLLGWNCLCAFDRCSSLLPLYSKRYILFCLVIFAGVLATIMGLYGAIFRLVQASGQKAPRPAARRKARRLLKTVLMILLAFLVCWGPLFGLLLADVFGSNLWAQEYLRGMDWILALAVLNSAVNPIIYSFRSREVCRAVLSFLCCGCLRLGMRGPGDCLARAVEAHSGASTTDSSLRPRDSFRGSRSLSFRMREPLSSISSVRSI
# TNAP inh no acc = human TNAP enzyme inhibitors, primary screen, biochemical, luminescent, no phosphate acceptor, uHTS; Alkaline phosphatase, tissue-nonspecific isozyme (Homo sapiens), P05186; purified TNAP, CDP-star luminescence, 30 min; inhibition, % at 20 µM; hit rate 0.26% among 200,000;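 active = tissue-nonspecific alkaline phosphatase inhibition above about 50% at 20 µM in the single-dose screen, limit read from the data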;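 note: 0% = DMSO negative control and 100% = EDTA positive control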
# S1P4 ag = S1P4 receptor agonists, primary screen, cell-based; Sphingosine 1-phosphate receptor 4 (Homo sapiens), O95977; S1P4-expressing cell line, agonist reporter assay; activation, % at 4.98 µM; hit rate 0.35% among 220,000; AID 1509, 2009; in the data active = activation above about 11%;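 note: 0% = DMSO vehicle and 100% = reference agonist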
# TNAP inh hi DEA = human TNAP enzyme inhibitors, primary screen, biochemical, luminescent, high phosphate acceptor level, uHTS; Alkaline phosphatase, tissue-nonspecific isozyme (Homo sapiens), P05186; purified TNAP, CDP-star luminescence, 1 M DEA; inhibition, % at 20 µM; hit rate 0.03% among 200,000;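 active = over 50% inhibition of tissue-nonspecific alkaline phosphatase at 20 µM in the single-dose screen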;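 note: plate controls were DMSO wells for no effect and EDTA-quenched wells as full inhibition for full effect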
# TNAP act hiacc = TNAP activators at high phosphate acceptor level, primary screen, biochemical, luminescence, uHTS; Alkaline phosphatase, tissue-nonspecific isozyme (Homo sapiens), P05186; purified TNAP, CDP-star luminescence, 1 M DEA, 30 min; hits give high values; 0 = EDTA background, 1 = DMSO-only activity; activation factor at 20 µM; 200,000 tested, under 10 active; AID 1136, 2008;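 active = activation factor at least 2 at 20 µM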
#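 Dosing: 20 µM single point. System: human TNAP. Amount: TNAP 1/800 final. Incubation: 30 min, room temperature. Read-out: TNAP activation factor scaled between EDTA and DMSO control wells. Signal: luminescence from CDP-star hydrolysis. Medium: 1 M DEA, pH 9.8, Mg2+, Zn2+. Control set: EDTA negative control, DMSO positive control.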
# S1P3 antag = S1P3 receptor antagonists, primary screen, cell-based | CHO S1P3 NFAT-BLA reporter, FRET fluorescence, antagonist mode | inhibition, % at 4.98 µM | hit rate 0.27% among 170,000 | AID 485, 2006;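 active = inhibition above the plate cutoff, the mean inhibition of test wells on that plate plus 3 SD, cut at about 28% in these data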;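 note: cells challenged with S1P at its EC80 of 0.8 µM; blue over green emission ratio from cleaved BLA substrate after 4 h stimulation; 0% = S1P-stimulated wells and 100% = unstimulated DMSO-only wells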
# S1P4 antag conf = S1P4 receptor antagonists, human, confirmation, cell-based | inhibition, % at 4.98 µM | hit rate 71% among 520 | S1P4-expressing cell line, antagonist mode, reporter read-out | shares compounds with S1P4 antag; in the data active = inhibition above about 30%
# S1P1 antagonist = S1P1 receptor antagonists, human, counter-screen for S1P4 antagonist project, cell-based | cell-based S1P1 antagonist counterscreen, inhibition | inhibition, % at 4.98 µM | shares compounds with S1P4 antag | AID 1564, 2009 | hit rate 37% among 520; in the data active = inhibition above about 40%;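 note: receptor stimulated with S1P near its EC80; 0% = agonist stimulated wells and 100% = vehicle only wells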
# The depositor's hits bear a star; nt = no result given. Shown are actives, neighbours in structure and some others; about 1.1% of the full set was active somewhere.
SMILES,S1P4 antag,TNAP inh no acc,S1P4 ag,TNAP inh hi DEA,TNAP act hiacc,S1P3 antag,S1P4 antag conf,S1P1 antagonist
CCN(CC)C(=O)c1sc(N2C(=O)Nc3ccccc3N2O)c(C(=O)OC)c1C,-3,-8,0,-1,1,-5,nt,nt
CC1=NNC(=O)/C1=C\c1cn(-c2ccccc2)nc1-c1ccc(F)cc1,30*,-18,-1,0,1,-2,110*,18
COCCCNC(=O)/C=C1\Sc2ccccc2N(Cc2ccccc2F)C1=O,66*,-5,0,-2,1,-11,0,13
CSCCC(NC(=O)c1ccccc1C)C(=O)O (configuration not stated),-14,-8,1,-5,1.1,-10,nt,nt
COc1ccc(C[C@H]2CN3C(=NC[C@@H]3C(C)C)N2CCNC(=O)c2ccc(C)c(Br)c2)cc1,34*,-10,-1,-8,1.1,1,41*,34
COc1ccc(/C=C2\Cc3ccccc3C2=O)cc1OC,6,nt,0,nt,nt,-10,nt,nt
CCN(CC)c1ccc2c(Cl)c(Br)c(=O)oc2c1,53*,14,1,5,0.9,28,104*,74*
O=[N+]([O-])c1cc(S(=O)(=O)NCCN2CCOCC2)ccc1Sc1nnnn1-c1ccccc1,9,-6,2,4,1,2,nt,nt
COc1ccc(CNC(=O)C(c2ccncc2)N(C(=O)Cc2cccs2)c2ccccc2)cc1 (configuration not stated),3,-14,2,-1,1,-1,nt,nt
O=C(Nc1nnc(-c2ccc3c(c2)CCCC3)o1)c1ccccc1,31*,-25,2,-4,1,nt,102*,96*
COc1cc(OC)c(NS(=O)(=O)c2cccc(C(=O)OCC(=O)NCC3CCCO3)c2)cc1Cl (configuration not stated),-9,-7,1,-4,1,-11,nt,nt
CC(C)Cn1c([N+](=O)[O-])nc2c1c(=O)[nH]c(=O)n2C,29*,nt,-1,nt,nt,15,24,16
Cc1cccc(C)c1NC(=O)COC(=O)c1nonc1N,29*,-4,1,-4,1,4,-7,10
COc1ccc(-c2cc(C#N)nc(Cl)n2)cc1,57*,nt,-2,nt,nt,-7,97*,28
COc1ccc(N=C2S/C(=C\c3ccc(N4CCOCC4)o3)C(=O)N2CCc2c[nH]c3ccccc23)cc1,55*,16,0,12,0.9,nt,68*,30
Cc1ccc(-c2nc(NC(=O)c3ccc(S(=O)(=O)N(CCC#N)CCC#N)cc3)sc2-c2ccccc2)cc1,-23,-13,1,-2,1,6,nt,nt
O=[N+]([O-])c1ccc(N/N=C/c2c[nH]c3ccccc23)cc1,37*,9,-3,25,0.7,nt,50*,78*
CC(C)N1CCC2(CC1)N=C(c1ccc3c(c1)OCO3)CC(c1cc(Cl)ccc1O)N2 (configuration not stated),35*,0,0,-2,1,10,79*,23
N#Cc1nccnc1S(=O)(=O)c1cccs1,41*,nt,0,nt,nt,4,97*,56*
CCOC(=O)c1c(NC(=O)OC)sc(C(=O)N(C)C)c1C,44*,-9,2,-2,1,nt,-1,-3
O=C(Nc1nnc(-c2cccs2)o1)c1cccc(Oc2ccccc2)c1,32*,-21,2,-1,1,-32,98*,94*
O=C(NN1C(=O)C2C3C=CC([C@@H]2C1=O)C31CC1)c1ccccc1 (some centres not stated),-8,nt,2,nt,nt,-1,nt,nt
O=c1cc(O)c2c(=O)n(Cc3ccccc3)c3ccccc3c2o1,89*,-2,3,-3,1,4,-7,15
O=C(Nc1ccc(F)cc1F)c1c(C(F)(F)F)ccnc1Oc1cccc(C(F)(F)F)c1,11,nt,-1,nt,nt,19,nt,nt
Cn1c2c(c(=O)n3ncnc13)CCCC2,7,nt,0,nt,nt,2,nt,nt
SMILES,S1P4 antag,TNAP inh no acc,S1P4 ag,TNAP inh hi DEA,TNAP act hiacc,S1P3 antag,S1P4 antag conf,S1P1 antagonist
Cc1ccc(NC(=O)CN(C)C2CCCCC2)cc1Br,32*,0,0,3,1,16,19,39
O=C(/C=C/c1c(F)cccc1Cl)c1ccc(O)cc1,42*,nt,-1,nt,nt,1,62*,17
CCOc1ccccc1CN1CCN(CCCn2cccn2)CC1CCO (configuration not stated),-6,-12,-1,-3,1,0,nt,nt
Cc1ccc(S(=O)(=O)NC(CC(=O)NCC2CCCO2)c2ccccc2)cc1 (configuration not stated),-22,0,1,1,1,1,nt,nt
CCOC(=O)Nc1ccc2nc(Sc3ccc(Cl)cc3)sc2c1,-8,nt,0,nt,nt,4,nt,nt
Cc1ccc(C(C[N+](=O)[O-])Sc2ccc(N)cc2)cc1 (configuration not stated),10,nt,1,nt,nt,-8,nt,nt
COc1ccc(C(=O)CCC(C)(C)[N+](=O)[O-])cc1OC,26,3,-1,-2,1,1,nt,nt
CCN1CCN(CCNC(=O)c2ccc(/C=C3\Sc4ccccc4N(Cc4ccccc4F)C3=O)cc2)CC1,-37,-8,2,-4,1,2,nt,nt
CC1CCCC(C)N1C(=O)CSc1nnnn1-c1cccc2c1CCCC2 (configuration not stated),14,-15,0,-7,1.1,nt,nt,nt
Cc1ccc(CSc2ccc(C(=O)N3CCOCC3)cc2[N+](=O)[O-])cc1,-5,-6,-1,0,1,-24,nt,nt
CCOC(=O)C(C)(C)N(Cc1ccc(C)cc1)S(=O)(=O)c1ccc(Cl)c([N+](=O)[O-])c1,43*,-63,-1,0,1,-15,80*,1
CCC(c1nnnn1CCc1ccccc1)N1CCN(C(=O)c2ccco2)CC1 (configuration not stated),33*,-14,-2,-6,1.1,-20,7,18
O=C(N/N=C/C=C\c1ccccc1[N+](=O)[O-])c1ccccn1,-13,-72,-1,2,1,5,nt,nt
O=C(/C=C/c1ccco1)Nc1sc2c(c1C(=O)O)CCC2,-16,-6,0,1,1,nt,nt,nt
